We go through 21 compounds from ChEMBL document CHEMBL1135682, “Synthesis and antimycobacterial activity of pyrazine and quinoxaline derivatives” (J Med Chem, 2002).

In brackets after ≈: the same amount, converted by molar mass. A value given as a limit tells only on which side of the number the result lay.

A short description of series [1]: Minimum inhibitory concentration against Mtb H37Rv using Middlebrook 7H9 with glycerol and OADC enrichment. As to conditions: Mycobacterium tuberculosis. It is filed as functional.
Series [2] can be described thus: Minimum inhibitory concentration against MAC NJ211 using Middlebrook 7H9 with glycerol and OADC enrichment. The series is classed as functional. As to conditions: Mycobacterium avium. The method in brief:
(§1)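 Run in-house in Middlebrook 7H9 broth with glycerol and OADC enrichment, pH 6.6, against Mtb H37Ra or M. avium; the M. avium strains came from the National Jewish Center, Denver. Ethambutol served as a reference drug. The read-out is the MIC.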

A short description of series [3]: Partition coefficient was evaluated using method of Morgiuchi et al. As to conditions: octanol/water; read-out: mLog P. The series is classed as physicochemical.
A short description of series [4]: Minimum inhibitory concentration against Mtb H37Ra using Middlebrook 7H9 with glycerol and OADC enrichment. It is filed as functional. As to conditions: Mycobacterium tuberculosis. The method in brief:
as §1

On to `CC(=O)Oc1ccc(COC(=O)c2cnc3ccccc3n2)cc1`, for which the figures for the MIC in series [1], in series [2] and in series [4] were 6.25 µg/mL (≈ 19.4 µM), 16 µg/mL (≈ 49.6 µM) and 0.5 µg/mL (≈ 1.55 µM), respectively. The logP in series [3] was determined as 2.15.

As to `O=C(O)c1cnccn1` [PYRAZINOIC ACID], the minimal inhibitory concentration (MIC) (as a rule, the smallest concentration in the dilution series that meets the test's criterion for growth inhibition) in series [2] was above 128 µg/mL; in series [4], 64 µg/mL (≈ 516 µM).

Take `COC(=O)c1cnc2ccccc2n1`: the minimal inhibitory concentration (MIC) is above 6.25 µg/mL in series [1], above 128 µg/mL in series [2] and above 128 µg/mL in series [4]. In series [3], the logP was 0.84.

As to `O=C(OCc1ccccc1[N+](=O)[O-])c1cnccn1`, the minimum inhibitory concentration (MIC) in series [1] was above 6.25 µg/mL; in series [2] it was above 128 µg/mL; in series [4], 64 µg/mL (≈ 247 µM). Besides, the logP in series [3] was found to be 0.99.

For `O=C(OCc1ccc(C(F)(F)F)cc1)c1cnccn1`, the MIC is above 6.25 µg/mL in series [1], above 128 µg/mL in series [2] and 128 µg/mL (≈ 454 µM) in series [4]. The logP in series [3] came to 1.87.

For `O=C(OCc1ccc([N+](=O)[O-])cc1)c1ccccn1`, the MIC in series [1] is above 6.25 µg/mL; in series [2], above 128 µg/mL; in series [4], 128 µg/mL (≈ 496 µM). The logP in series [3] was 2.29.

For the compound `O=C(OCc1ccccc1)c1cnccn1`, the figures for the minimal inhibitory concentration (MIC) in series [1], in series [2] and in series [4] were above 6.25 µg/mL, above 128 µg/mL and 16 µg/mL (≈ 74.7 µM), respectively. In addition, in series [3], the logP amounted to 0.94.

With `NC(=O)c1cnc2ccccc2n1`, the minimal inhibitory concentration (MIC) in series [1] was above 6.25 µg/mL; in series [2], above 128 µg/mL; in series [4], above 128 µg/mL. Moreover, the logP in series [3] was 0.13.

With `CC(=O)OCc1ccc(OC(C)=O)cc1`, the minimal inhibitory concentration (MIC) in series [2] was 128 µg/mL (≈ 615 µM); in series [4], 8 µg/mL (≈ 38.4 µM). Moreover, the logP in series [3] amounted to 2.03.

For the compound `O=C(OCc1ccc([N+](=O)[O-])cc1)c1cnc2ccccc2n1`, the minimum inhibitory concentration (MIC) is above 6.25 µg/mL in series [1], above 128 µg/mL in series [2] and above 128 µg/mL in series [4]. The logP in series [3] was found to be 2.27.

Consider `CCCCCCCCOC(=O)c1cnc2ccccc2n1`, for which the minimal inhibitory concentration (MIC) was above 6.25 µg/mL in series [1], 128 µg/mL (≈ 447 µM) in series [2] and 128 µg/mL (≈ 447 µM) in series [4]. In addition, the logP in series [3] turned out to be 2.61.

With `CCCOC(=O)c1cnc2ccccc2n1`, the MIC in series [1] is 6.25 µg/mL (≈ 28.9 µM); in series [2], 128 µg/mL (≈ 592 µM); in series [4] it was 64 µg/mL (≈ 296 µM). The logP in series [3] came to 1.41.

On to `CCCCCCC(C)OC(=O)c1cnc2ccccc2n1` (configuration not stated), for which the MIC in series [1] was above 6.25 µg/mL; in series [2], 128 µg/mL (≈ 447 µM); in series [4], 64 µg/mL (≈ 223 µM). For the same compound, the logP in series [3] came to 2.7.

As to `CC(=O)OCc1ccc([N+](=O)[O-])cc1`, the MIC in series [1] was above 6.25 µg/mL; in series [2], above 128 µg/mL; in series [4], above 128 µg/mL. Further, the logP in series [3] turned out to be 2.02.

Turning to `O=C(OCc1ccc([N+](=O)[O-])cc1)c1cnccn1`, the values for the minimal inhibitory concentration (MIC) in series [1], in series [2] and in series [4] were 6.25 µg/mL (≈ 24.1 µM), above 128 µg/mL and 128 µg/mL (≈ 494 µM), respectively. The logP in series [3] came to 0.99.

In series [1], `O=C(OCc1ccc([N+](=O)[O-])cc1)c1ccccc1` yielded an MIC above 6.25 µg/mL. For the same compound, in series [3], the logP is 3.45.

For `O=C(O)c1cnc2ccccc2n1`, the minimum inhibitory concentration (MIC) in series [2] and in series [4] was above 128 µg/mL each time.

Regarding `CC(=O)Oc1ccc(COC(=O)c2ccccc2)cc1`, the MIC is above 6.25 µg/mL in series [1], 128 µg/mL (≈ 474 µM) in series [2] and 16 µg/mL (≈ 59.2 µM) in series [4]. For the same compound, the logP in series [3] turned out to be 3.38.

In the case of `O=C(OCc1ccccc1[N+](=O)[O-])c1cnc2ccccc2n1`, the MIC is above 6.25 µg/mL in series [1], above 128 µg/mL in series [2] and above 128 µg/mL in series [4]. Besides, the logP in series [3] came to 2.27.

Take `CC(=O)Oc1ccc(COC(=O)c2cnccn2)cc1`: the MIC in series [1] was 6.25 µg/mL (≈ 23 µM); in series [2] it was 16 µg/mL (≈ 58.8 µM); in series [4], below 0.25 µg/mL. Moreover, the logP in series [3] came to 0.92.

As to `NNC(=O)c1cnc2ccccc2n1`, the MIC was above 6.25 µg/mL in series [1], above 128 µg/mL in series [2] and 64 µg/mL (≈ 340 µM) in series [4]. Moreover, the logP in series [3] came to 0.16.
